Bioassay records: PubChem BioAssay, several laboratories
NPY-Y2 PAM-ag: human NPY-Y2 potentiation or agonism, primary screen | P49146 | cells expressing NPY-Y2, potentiator/agonist read-out | activation, % at 3.6 µM | actives 0.45% (n = 220,000) | AID 1359; in the data active means activation above about 27%;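 further: cells stimulated with NPY near EC25 plus isoproterenol at EC100; 0% = vehicle plus submaximal agonist and 100% = vehicle plus saturating agonist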
NPY-Y1 antag: blocks the human neuropeptide Y Y1 receptor | P25929 | HEK293-CNG Y1 cells, membrane potential fluorescence; NPY at EC95, then isoproterenol | actives 1% (n = 200,000) | AID 1040 | inhibition, % at 3.6 µM;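 active means inhibition above the campaign mean inhibition of all tested compounds plus 3 SD, cut at about 20% in these data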;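 further: 0% = DMSO wells given NPY plus isoproterenol and 100% = isoproterenol alone without NPY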
Target sequence (P25929 whole entry, looked up): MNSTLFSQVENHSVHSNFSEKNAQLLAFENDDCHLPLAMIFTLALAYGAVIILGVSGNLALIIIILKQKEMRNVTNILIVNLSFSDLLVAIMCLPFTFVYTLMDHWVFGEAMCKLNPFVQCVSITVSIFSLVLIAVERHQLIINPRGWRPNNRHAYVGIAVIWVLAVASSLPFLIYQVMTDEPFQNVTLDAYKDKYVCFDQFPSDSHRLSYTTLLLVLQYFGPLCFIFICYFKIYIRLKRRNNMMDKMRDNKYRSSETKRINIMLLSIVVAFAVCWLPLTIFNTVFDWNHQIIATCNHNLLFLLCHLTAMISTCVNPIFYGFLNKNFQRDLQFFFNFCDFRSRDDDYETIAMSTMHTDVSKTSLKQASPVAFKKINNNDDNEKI
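Assay system: HEK293 Y1/CNG channel cell line; Doses: single compound dose of 3.6 µM, 0.4% DMSO; Timing: dye 3 h, compound 60 min room temperature, stimulation 45 min; Technique: Membrane-potential fluorescent dye readout; Measure: % inhibition of NPY effect.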
EP2 modulator: modulators of human EP2 prostaglandin E2 receptor; P43116; EP2-expressing cells, cAMP HTRF FRET, PGE2 co-stimulation; induction, % at 25 µM; actives 0.83% (n = 260,000); AID 940;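 active means compounds whose cAMP rise, as percent of the full-agonist control response, exceeds 60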;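 further: rat C6 glioma line stably carrying human EP2 under a CMV promoter; the protocol text gives 20 µM as final concentration; 100% = response of wells given 1 µM PGE2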
Target sequence (P43116 whole entry, looked up): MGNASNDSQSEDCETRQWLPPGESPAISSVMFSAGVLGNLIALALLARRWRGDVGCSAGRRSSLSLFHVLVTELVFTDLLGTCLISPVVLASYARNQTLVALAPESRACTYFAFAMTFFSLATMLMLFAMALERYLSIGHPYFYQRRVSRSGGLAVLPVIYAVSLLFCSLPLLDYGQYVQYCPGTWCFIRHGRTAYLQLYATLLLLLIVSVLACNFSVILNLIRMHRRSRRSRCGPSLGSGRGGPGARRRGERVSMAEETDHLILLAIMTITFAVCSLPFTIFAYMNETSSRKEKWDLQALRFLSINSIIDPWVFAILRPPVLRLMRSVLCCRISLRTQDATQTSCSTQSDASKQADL
NPY-Y1 PAM-ag: potentiates or activates human NPY-Y1 receptor; actives 0.37% (n = 220,000); AID 1304; P25929; NPY-Y1 expressing cells, potentiator/agonist activation; activation, % at 3.6 µM; in the data active means activation above about 33%, passing the limit was not always enough;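 further: cells stimulated with NPY at EC10 then isoproterenol at EC100; 0% = low agonist plus stimulus and 100% = saturating agonist plus stimulus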
EP2 antag: EP2 receptor (human) inhibition; actives 0.52% (n = 260,000); C6 glioma cells expressing human EP2, cAMP TR-FRET; cells stimulated with saturating PGE2; AID 1422; P43116; inhibition, % at 25 µM;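 active means percent inhibition above 40 after rounding to a whole number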;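 further: rat C6 glioma host cells with rolipram phosphodiesterase inhibitor present; the protocol text gives 20 µM as final concentration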
NPY-Y2 antag: antagonists of human neuropeptide Y receptor Y2; AID 793; inhibition, % at 2.7 µM; P49146; actives 0.99% (n = 140,000); NPY-Y2 expressing cells, antagonist mode; in the data active means inhibition above about 17%;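 further: 0% = vehicle with agonist challenge and 100% = reference antagonist with challenge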
NPY-Y1 antag ct: human NPY-Y1 antagonism in NPY-Y2 counter-screen; shares compounds with NPY-Y2 antag; cell-based NPY-Y1 antagonism counterscreen; inhibition, % at 3.6 µM; actives 19% (n = 710); AID 1256; in the data active means inhibition above about 20%;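 further: cells challenged with NPY then isoproterenol with cAMP sensed through a CNG channel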
NPY-Y2 ant conf: human NPY-Y2 antagonism, confirmation; HEK293 NPY-Y2 CNG channel, membrane potential fluorescence; actives 32% (n = 710); shares compounds with NPY-Y2 antag; inhibition, % at 2.8 µM; AID 1257;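 active means mean inhibition of triplicate wells above the hit cutoff set in the primary screen, cut at about 17% in these data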;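 further: 0% = DMSO with NPY challenge and 100% = BIIE0246 high control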
* = called active by the depositor; x = no result given; ! = not active in a repeat. Compounds with a hit are over-represented: about 2.8% of the library has one in this group of screens.

SMILES	NPY-Y2 PAM-ag	NPY-Y1 antag	EP2 modulator	NPY-Y1 PAM-ag	EP2 antag	NPY-Y2 antag	NPY-Y1 antag ct	NPY-Y2 ant conf
O=C(CSc1nc(-c2ccc(Cl)cc2)cs1)Nc1ccccc1N1CCOCC1	x	x	32.7	x	11.3	x	x	x
N#Cc1cc2c(nc1SCC(=O)Nc1ccccc1)CCCCC2	x	x	-9.7	x	13.0	x	x	x
COc1ccc(-n2nc(C(=O)Nc3ccc4c(c3)OCO4)c3ccccc3c2=O)cc1	-6.9	0.5	5.3	-9.1	x	22.9*	12.2	20.9*
COCCCN(C(=O)c1ccco1)c1nc(-c2ccc(OC)cc2)cs1	x	x	48.1	x	8.4	x	x	x
CN(CC(=O)Nc1ccc(C#N)cc1)Cc1ccc(Cl)cc1	-7.1	2.7	-35.1	-7.6	7.9	18.1*	2.4	1.2
C=CCOC(=O)C1=C(C)NC(=O)NC1c1cccc(F)c1 (configuration not stated)	x	x	3.5	x	9.4	x	x	x
CCN(CC)c1c([N+](=O)[O-])c(=O)n(C)c2ccccc12	21.5	-1.7	22.1	13.1	6.2	x	x	x
COCCn1c2ccccc2n2c(=O)n(CC(=O)NC3CCCCC3)nc12	x	x	-20.5	x	10.2	x	x	x
O=C(c1nccs1)C1CCN(C(=O)Cc2ccc(Cl)cc2)CC1	x	x	-39.2	x	x	x	x	x
CCOC(=O)c1c(NC(=O)C2C3C=CC(CC3)C2C(=O)O)sc(C)c1C (configuration not stated)	14.4	2.2	22.2	17.9	19.4	18.4*	0.2	2.7
CCN1CCN(c2ccc(NC(=O)c3cccc(OC)c3)cc2Cl)CC1	x	x	-62.8	x	7.1	x	x	x
CCOc1ccc2nc(SCC#N)c(C#N)cc2c1	-4.4	-0.4	14.2	-13.1	18.5	5.0	x	x
O=C(COC(=O)c1c2c(nc3ccccc13)CCCCC2)NCc1ccc2c(c1)OCO2	-19.5	16.6	-39.1	-21.1	0.5	24.9*	22.5*	13.9
CCCc1cc(CNC(=O)c2nnn(-c3ccccc3)c2C)on1	x	x	-20.4	x	6.9	x	x	x
Cc1cc(C(C)(C)C)oc1C(=O)NCCCNC(=O)c1oc(C(C)(C)C)cc1C	-11.0	0.6	60.6*!	-39.8	7.2	5.9	x	x
CCC(C)(C)n1nnnc1C(c1ccc(N(C)C)cc1)N1CCN(C2CCCCC2)CC1 (configuration not stated)	-2.7	1.0	13.7	-5.5	16.1	2.1	x	x
S=c1nc(C23CC4CC(CC(C4)C2)C3)[nH][nH]1	22.8	x	-2.8	9.8	5.5	x	x	x
CC1CCCCC1NC(=O)c1ccc(S(=O)(=O)NCc2ccco2)cc1 (configuration not stated)	2.9	9.4	-6.2	-17.4	11.9	17.2*	9.2	9.0
Cc1ccccc1N1C(=O)c2ccccc2N2C(=O)c3ccccc3C12 (configuration not stated)	-17.0	12.0	17.7	-9.1	14.4	22.7*	4.8	6.9
CC(C)(C)NCc1cc(Br)ccc1OCc1cccs1	28.6	16.2	9.0	17.8	8.4	20.2*	5.4	4.4
Cc1cc(N2CCC(C)CC2)nc(NCc2ccccc2)n1	-19.7	14.1	-45.4	-37.5	5.0	17.4*	32.6*	33.2*
Cc1ccc(Oc2nc(CN3CCOCC3)nc3sc4c(c23)CCC(C)C4)cc1 (configuration not stated)	0.6	8.7	8.7	-31.9	6.1	22.5*	29.4*	30.3*
COc1ccc2cc(CN(C(=O)c3sc4ccccc4c3Cl)C3CCCC3)c(=O)[nH]c2c1	x	x	11.6	x	5.8	x	x	x
CNC(=O)/C(C#N)=C/c1ccc(-c2ccccc2[N+](=O)[O-])o1	5.9	1.6	-16.7	11.0	10.3	x	x	x
O=C1NC2(CCN(C(=O)c3cccc4cccnc34)CC2)Nc2ccccc21	x	x	-10.8	x	5.8	x	x	x
SMILES	NPY-Y2 PAM-ag	NPY-Y1 antag	EP2 modulator	NPY-Y1 PAM-ag	EP2 antag	NPY-Y2 antag	NPY-Y1 antag ct	NPY-Y2 ant conf
CC(C)OC(=O)c1ccc(NC(=O)Cn2c(-c3nonc3N)nc3ccccc32)cc1	-15.4	19.8	6.3	-43.8	9.8	17.9*	10.8	12.5
CCOCCCn1c(=N)c(C(=O)NCc2ccc3c(c2)OCO3)cc2c(=O)n3ccccc3nc21	5.8	19.0	3.4	-12.0	x	23.0*	18.1	8.1
Cc1ccc(CSCCNC(=O)c2ccc(N(C)S(=O)(=O)c3ccccc3)cc2)cc1	-25.8	4.9	-7.0	-35.6	13.5	17.9*	10.3	14.7
c1cncc(CSc2ccc(-c3ccc4c(c3)OCO4)nn2)c1	-0.6	-5.2	-14.3	-3.5	2.6	x	x	x
CCOc1ccc2ccccc2c1C(=O)N1CCN(c2ccccc2)CC1	10.0	18.6	14.0	-12.7	10.0	18.3*	16.9	9.6
Fc1cccc(CSc2ccc(-c3ccc4c(c3)OCO4)nn2)c1	-8.0	12.0	30.0	-19.3	6.5	18.8*	11.6	9.2
CCOC(=O)Cn1c(=N)n(Cc2ccccc2)c2ccccc21	7.2	3.1	10.3	-14.4	24.7	8.5	x	x
CCC(c1nnnn1CCc1ccccc1)N(Cc1ccco1)Cc1cc2cc(C)cc(C)c2[nH]c1=O (configuration not stated)	-19.6	19.5	x	-20.6	3.6	17.1*	8.0	9.8
O=C(CNC(=O)c1cccs1)OCC(=O)c1ccc2c(c1)CCCC2	x	x	44.2	x	8.8	x	x	x
C=CCn1c(SC2CCOC2=O)nc2scc(C3CC3)c2c1=O (configuration not stated)	-22.4	12.3	36.6	-5.1	3.0	45.3*	29.8*	81.0*
Cc1nn(-c2ccccc2)c(N)c1N=Nc1cccnc1	-1.5	-1.5	-52.5	-3.9	5.4	x	x	x
Cc1ncc(-c2ccncc2)c(C2CCCN(C(=O)c3cccc4cccnc34)C2)n1 (configuration not stated)	x	x	18.8	x	x	x	x	x
CCCCC(=O)Nc1ccccc1N1CCOCC1	11.2	2.6	13.4	-12.2	2.0	x	x	x
Cc1cc(C)n(-c2nnc(C)n2/N=C/c2ccccc2OCc2ccccc2Cl)n1	-3.0	10.7	43.2	-3.9	11.9	17.5*	20.1*	10.8
CCCn1nnnc1NC(=O)COc1ccc(CC)cc1	-6.7	6.0	11.3	-10.2	6.1	17.6*	6.2	4.2
Cc1cccc(N2CCN(CC(=O)Nc3ccccc3[N+](=O)[O-])CC2)c1C	2.8	8.8	30.0	14.7	11.7	38.5*	10.2	10.9
COc1ccc(-c2nc(-c3cccc([N+](=O)[O-])c3O)cc(=O)o2)cc1OC	-9.9	1.8	1.2	-12.5	6.4	2.6	x	x
